Calls of active or inactive are those of the source. No cut-off for these calls is given here. Starred links: 1 amine or outer side, 2 acyl side, 3 side chain; linkers in the order of their positions; H or OH if unused. Positions of bridges follow the written chain, without caps; N, C: chain ends. Non-standard residues stand in square brackets, D forms with d. Residues, ends and D or L forms follow the SMILES beside them. ξ: configuration not given here. *: point of attachment. CH2CONHCH2CH2NHCOCH2 = O=C(C[*:1])NCCNC(=O)C[*:2]; Propanoyl(3,3-Ph2) = O=C(CC(c1ccccc1)c1ccccc1)*; Pyridine(2,6-diCH2) = c1cc(C[*:1])nc(C[*:2])c1; X2 = O=C(CC(c1ccccc1)(c1ccccc1)c1ccccc1)*; dDip = N[C@@H](C(=O)O)C(c1ccccc1)c1ccccc1; X5 = c1cc(Cc2cccc(C[*:2])c2)cc(C[*:1])c1; Dip = N[C@H](C(=O)O)C(c1ccccc1)c1ccccc1; X7 = c1cc(Oc2ccc(C[*:2])cc2)ccc1C[*:1]; TBMB = c1c(C[*:1])cc(C[*:3])cc1C[*:2]; mXylylene = c1cc(C[*:1])cc(C[*:2])c1; oXylylene = c1ccc(C[*:2])c(C[*:1])c1; NH(CH2CH2O)2CH2CH2NH2 = NCCOCCOCCN*; X6 = c1cc(C[*:1])c2c(C[*:2])cccc2c1; pXylylene = c1cc(C[*:2])ccc1C[*:1]; Palmitoyl = CCCCCCCCCCCCCCCC(=O)*; X4 = c1cc(CSCCN[*:2])cc(C[*:1])c1; X3 = O=S(=O)(CC[*:1])CC[*:2]; ξF = NC(Cc1ccccc1)C(=O)O; Mpa = O=C(O)CCS
What follows are compounds tested on Mus musculus (assay: Decrease in serum iron level in C57BL/6 mouse at 100 nmol, sc after 24 hrs by colorimetric analysis).
Type: functional, organism-based
Method in brief: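 C57BL/6 mice on NIH 31 diet (iron 336 mg/kg). Single subcutaneous injection of 50, 100 or 200 nmoles peptide in 100 μL PBS; controls received PBS alone. Killed at 24 h, serum from cardiac blood. Serum iron by colorimetric assay (microplate, 50 μL serum). Percent decrease versus mean of PBS-injected mice.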

| SMILES | Activity |
| --- | --- |
| CCCCCCCCCCCCCCCCNC(=O)CN(CC(N)=O)C(=O)CCCCCNC(=O)C[C@H](Cc1ccccc1)NC(=O)[C@H](CCCNC(=N)N)NC(=O)[C@H](CS)NC(=O)[C@H](CCCNC(=N)N)NC(=O)C[C@@H]1CCCN1C(=O)[C@@H](NC(=O)[C@H](Cc1c[nH]cn1)NC(=O)[C@@H](NC(=O)CNCC(=O)O)[C@@H](C)O)C(c1ccccc1)c1ccccc1 | Active |

What follows are compounds tested on Plasma (assay: Metabolic stability in mouse plasma at 25 uM by LC/MS analysis).
Type: ADME, cell-free
Method in brief: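 Peptide from 10 mM DMSO stock added to fresh mouse plasma (final 25 μM), incubated at 37 °C. Samples (10 μL) taken at time-points and diluted into DMSO/ACN 1:1 with 0.1% TFA. Centrifuged 13000 rpm, 10 min. Supernatant analysed by triple-quadrupole LC/MS with NM4A-Me peptide as internal standard.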

| SMILES | Stability |
| --- | --- |
| CCCCCCCCCCCCCCCCNC(=O)CN(CC(N)=O)C(=O)CCCCCNC(=O)C[C@H](Cc1ccccc1)NC(=O)[C@H](CCCNC(=N)N)NC(=O)[C@H](CS)NC(=O)[C@H](CCCNC(=N)N)NC(=O)C[C@@H]1CCCN1C(=O)[C@@H](NC(=O)[C@H](Cc1c[nH]cn1)NC(=O)[C@@H](NC(=O)CNCC(=O)O)[C@@H](C)O)C(c1ccccc1)c1ccccc1 | Stable |

These compounds were tested against T1, Ferroportin (Homo sapiens, UniProt Q9NP59) (assay: Agonist activity at GFP-fused human FPN transfected in HEK293 cells assessed as protein degradation after 24 hrs by flow cytometric analysis).
T1 sequence (Q9NP59 whole entry): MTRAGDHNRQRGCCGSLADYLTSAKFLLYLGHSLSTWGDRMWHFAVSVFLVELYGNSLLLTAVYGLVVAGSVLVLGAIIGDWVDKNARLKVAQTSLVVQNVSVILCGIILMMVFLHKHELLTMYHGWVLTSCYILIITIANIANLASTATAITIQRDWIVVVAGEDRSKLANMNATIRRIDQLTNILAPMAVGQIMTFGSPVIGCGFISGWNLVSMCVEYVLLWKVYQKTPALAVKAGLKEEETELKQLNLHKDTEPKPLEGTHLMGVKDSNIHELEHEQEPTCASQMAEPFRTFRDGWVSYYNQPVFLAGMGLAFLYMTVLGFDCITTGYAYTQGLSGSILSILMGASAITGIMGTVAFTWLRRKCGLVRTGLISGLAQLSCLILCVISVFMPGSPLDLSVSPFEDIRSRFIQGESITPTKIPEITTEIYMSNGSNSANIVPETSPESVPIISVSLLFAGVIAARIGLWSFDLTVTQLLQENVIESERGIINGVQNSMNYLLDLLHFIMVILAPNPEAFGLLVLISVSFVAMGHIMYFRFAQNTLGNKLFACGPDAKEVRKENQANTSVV
Type: cell-based
Method in brief: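 HEK293:TREX-Fpn-GFP cells (human ferroportin-GFP, doxycycline-inducible) plated on poly-D-lysine with 20 μM FAC, induced with 500 ng/mL doxycycline for 24 h, washed, then peptide-treated 24 h. Green fluorescence read by flow cytometry at 1 × 10^6 cells/mL, gated against uninduced cells. Activity expressed as fraction of hep25: 1 − [(Fx − Fhep25)/(Funtreated − Fhep25)]. 3–6 independent repeats.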

| SMILES | EC50 |
| --- | --- |
| N=C(N)NCCC[C@@H]1NC(=O)[C@H](CS)NC(=O)[C@H](CCCNC(=N)N)NC(=O)[C@H](NC(=O)CC(c2ccccc2)c2ccccc2)CSCc2cccc(c2)CSCCNC(=O)[C@H](Cc2ccccc2)NC1=O | 269 nM |
| CC(=O)N[C@H]1CSCc2cccc(n2)CSC[C@@H](C(N)=O)NC(=O)[C@H](Cc2ccccc2)NC(=O)[C@H](CCCNC(=N)N)NC(=O)[C@H](CS)NC(=O)[C@H](CCCNC(=N)N)NC(=O)[C@@H]2CCCN2C(=O)[C@H](Cc2ccccc2)NC1=O (Ac-CFPRCRFC-NH2; linker 1-8 via Pyridine(2,6-diCH2)) | > 600 nM |
| CC(=O)N[C@H]1CSCCS(=O)(=O)CCSC[C@@H](C(N)=O)NC(=O)[C@H](Cc2ccccc2)NC(=O)[C@H](CCCNC(=N)N)NC(=O)[C@H](CS)NC(=O)[C@H](CCCNC(=N)N)NC(=O)[C@@H]2CCCN2C(=O)[C@H](Cc2ccccc2)NC1=O (Ac-CFPRCRFC-NH2; linker 1-8 via X3) | > 600 nM |
| N=C(N)NCCC[C@@H]1NC(=O)[C@H](CS)NC(=O)[C@H](CCCNC(=N)N)NC(=O)[C@H](NC(=O)CC(c2ccccc2)c2ccccc2)CSCc2cccc(c2)CSC[C@@H](C(N)=O)NC(=O)[C@H](Cc2ccccc2)NC1=O ({Propanoyl(3,3-Ph2)}-[dC]RCRFC-NH2; linker 1-6 via mXylylene) | 335 nM |
| CC(=O)N[C@H]1CSCc2cc3cc(c2)CSC[C@H](NC(=O)C(Cc2ccccc2)NC(=O)[C@H](CCCNC(=N)N)NC(=O)[C@H](CS)NC(=O)[C@H](CCCNC(=N)N)NC(=O)[C@@H]2CCCN2C(=O)[C@H](Cc2ccccc2)NC1=O)C(=O)N[C@@H](Cc1ccccc1)C(=O)N1CCC[C@H]1C(=O)N[C@@H](CCCNC(=N)N)C(=O)N[C@@H](CS)C(=O)N[C@@H](CCCNC(=N)N)C(=O)N[C@@H](Cc1ccccc1)C(=O)N[C@H](C(N)=O)CSC3 (some centres undefined) (Ac-CFPRCR[ξF]CFPRCRFC-NH2; linker 1-8-15 via TBMB) | > 600 nM |
| CC(=O)N[C@H]1CSCc2cccc(c2)Cc2cccc(c2)CSC[C@@H](C(N)=O)NC(=O)[C@H](Cc2ccccc2)NC(=O)[C@H](CCCNC(=N)N)NC(=O)[C@H](CS)NC(=O)[C@H](CCCNC(=N)N)NC(=O)[C@@H]2CCCN2C(=O)[C@H](Cc2ccccc2)NC1=O (Ac-CFPRCRFC-NH2; linker 1-8 via X5) | 517 nM |
| CC(=O)N[C@H]1CSCc2ccc(cc2)Oc2ccc(cc2)CSC[C@@H](C(N)=O)NC(=O)[C@H](Cc2ccccc2)NC(=O)[C@H](CCCNC(=N)N)NC(=O)[C@H](CS)NC(=O)[C@H](CCCNC(=N)N)NC(=O)[C@@H]2CCCN2C(=O)[C@H](Cc2ccccc2)NC1=O (Ac-CFPRCRFC-NH2; linker 1-8 via X7) | 477 nM |
| CC(=O)N[C@H]1CSCC(=O)NCCNC(=O)CSC[C@@H](C(N)=O)NC(=O)[C@H](Cc2ccccc2)NC(=O)[C@H](CCCNC(=N)N)NC(=O)[C@H](CS)NC(=O)[C@H](CCCNC(=N)N)NC(=O)[C@@H]2CCCN2C(=O)[C@H](Cc2ccccc2)NC1=O (Ac-CFPRCRFC-NH2; linker 1-8 via CH2CONHCH2CH2NHCOCH2) | > 600 nM |
| N=C(N)NCCC[C@@H]1NC(=O)[C@@H](NC(=O)CC(c2ccccc2)(c2ccccc2)c2ccccc2)CSCc2cccc(c2)CSC[C@@H](C(N)=O)NC(=O)[C@H](Cc2ccccc2)NC(=O)[C@H](CCCNC(=N)N)NC(=O)[C@H](CS)NC1=O (X2-CRCRFC-NH2; linker 1-6 via mXylylene) | 113 nM |

Results, then the compound that gave them:

| EC50 | SMILES |
| --- | --- |
| 165 nM | CC(=O)N[C@H]1CSCc2cccc(c2)CSC[C@@H](C(=O)NCCOCCOCCN)NC(=O)[C@H](Cc2ccccc2)NC(=O)[C@H](CCCNC(=N)N)NC(=O)[C@H](CS)NC(=O)[C@H](CCCNC(=N)N)NC(=O)[C@@H]2CCCN2C(=O)[C@H](C(c2ccccc2)c2ccccc2)NC1=O (Ac-C[Dip]PRCRFC-{NH(CH2CH2O)2CH2CH2NH2}; linker 1-8 via mXylylene) |
| 369 nM | CCCCCCCCCCCCCCCC(=O)N[C@H]1CSCc2cccc(c2)CSCCNC(=O)[C@H](Cc2ccccc2)NC(=O)[C@H](CCCNC(=N)N)NC(=O)[C@H](CS)NC(=O)[C@H](CCCNC(=N)N)NC(=O)[C@@H]2CCCN2C(=O)[C@H](C(c2ccccc2)c2ccccc2)NC1=O (Palmitoyl-C[Dip]PRCRF; linker 1-C via X4) |
| 92.3 nM | N=C(N)NCCC[C@@H]1NC(=O)[C@H](CS)NC(=O)[C@H](CCCNC(=N)N)NC(=O)[C@@H]2CCCN2C(=O)[C@H](C(c2ccccc2)c2ccccc2)NC(=O)CCSCc2cccc(c2)CSC[C@@H](C(=O)NCCOCCOCCN)NC(=O)[C@H](Cc2ccccc2)NC1=O ([Mpa][Dip]PRCRFC-{NH(CH2CH2O)2CH2CH2NH2}; linker 1-8 via mXylylene) |
| 458 nM | CCCCCCCCCCCCCCCC(=O)N[C@@H](C(=O)N[C@H]1CSCc2cccc(c2)CSCCNC(=O)[C@H](Cc2ccccc2)NC(=O)[C@H](CCCNC(=N)N)NC(=O)[C@H](CS)NC(=O)[C@H](CCCNC(=N)N)NC1=O)C(c1ccccc1)c1ccccc1 (Palmitoyl-[dDip]CRCRF; linker 2-C via X4) |
| > 600 nM | CC(=O)N[C@H]1CSCc2cccc3cccc(c23)CSC[C@@H](C(N)=O)NC(=O)[C@H](Cc2ccccc2)NC(=O)[C@H](CCCNC(=N)N)NC(=O)[C@H](CS)NC(=O)[C@H](CCCNC(=N)N)NC(=O)[C@@H]2CCCN2C(=O)[C@H](Cc2ccccc2)NC1=O (Ac-CFPRCRFC-NH2; linker 1-8 via X6) |
| 54.3 nM | CC(=O)N[C@H]1CSCc2cccc(c2)CSC[C@@H](C(N)=O)NC(=O)[C@H](Cc2ccccc2)NC(=O)[C@H](CCCNC(=N)N)NC(=O)[C@H](CS)NC(=O)[C@H](CCCNC(=N)N)NC(=O)[C@@H]2CCCN2C(=O)[C@H](C(c2ccccc2)c2ccccc2)NC1=O (Ac-C[Dip]PRCRFC-NH2; linker 1-8 via mXylylene) |
| 272 nM | CC(=O)N[C@H]1CSCc2cccc(c2)CSC[C@@H](C(N)=O)NC(=O)[C@H](Cc2ccccc2)NC(=O)[C@H](CCCNC(=N)N)NC(=O)[C@H](CS)NC(=O)[C@H](CCCNC(=N)N)NC(=O)[C@@H]2CCCN2C(=O)[C@H](Cc2ccccc2)NC1=O (Ac-CFPRCRFC-NH2; linker 1-8 via mXylylene) |
| 532 nM | C[C@@H](O)[C@H](NC(=O)CNCC(=O)O)C(=O)N[C@H]1CSCc2cccc(c2)CSC[C@@H](C(N)=O)NC(=O)[C@H](Cc2ccccc2)NC(=O)[C@H](CCCNC(=N)N)NC(=O)[C@H](CS)NC(=O)[C@H](CCCNC(=N)N)NC(=O)[C@@H]2CCCN2C(=O)[C@H](Cc2ccccc2)NC1=O |
| 586 nM | CC(=O)N[C@H]1CSCc2ccc(cc2)CSC[C@@H](C(N)=O)NC(=O)[C@H](Cc2ccccc2)NC(=O)[C@H](CCCNC(=N)N)NC(=O)[C@H](CS)NC(=O)[C@H](CCCNC(=N)N)NC(=O)[C@@H]2CCCN2C(=O)[C@H](Cc2ccccc2)NC1=O (Ac-CFPRCRFC-NH2; linker 1-8 via pXylylene) |
| 75.1 nM | C[C@@H](O)[C@H](NC(=O)CNCC(=O)O)C(=O)N[C@H]1CSCc2cccc(c2)CSC[C@@H](C(N)=O)NC(=O)[C@H](Cc2ccccc2)NC(=O)[C@H](CCCNC(=N)N)NC(=O)[C@H](CS)NC(=O)[C@H](CCCNC(=N)N)NC(=O)[C@@H]2CCCN2C(=O)[C@H](C(c2ccccc2)c2ccccc2)NC1=O |
| 599 nM | CC(=O)N[C@H]1CSCc2ccccc2CSC[C@@H](C(N)=O)NC(=O)[C@H](Cc2ccccc2)NC(=O)[C@H](CCCNC(=N)N)NC(=O)[C@H](CS)NC(=O)[C@H](CCCNC(=N)N)NC(=O)[C@@H]2CCCN2C(=O)[C@H](Cc2ccccc2)NC1=O (Ac-CFPRCRFC-NH2; linker 1-8 via oXylylene) |
| > 600 nM | CCCCCCCCCCCCCCCC(=O)N[C@H]1CSCc2cccc(c2)CSC[C@@H](C(N)=O)NC(=O)[C@H](Cc2ccccc2)NC(=O)[C@H](CCCNC(=N)N)NC(=O)[C@H](CS)NC(=O)[C@H](CCCNC(=N)N)NC(=O)[C@@H]2CCCN2C(=O)[C@H](C(c2ccccc2)c2ccccc2)NC1=O (Palmitoyl-C[Dip]PRCRFC-NH2; linker 1-8 via mXylylene) |
| > 600 nM | CCCCCCCCCCCCCCCC(=O)N[C@H](C(=O)N[C@H]1CSCc2cccc(c2)CSCCNC(=O)[C@H](Cc2ccccc2)NC(=O)[C@H](CCCNC(=N)N)NC(=O)[C@H](CS)NC(=O)[C@H](CCCNC(=N)N)NC1=O)C(c1ccccc1)c1ccccc1 (Palmitoyl-[Dip]CRCRF; linker 2-C via X4) |

From ChEMBL document CHEMBL3621052, “Small cyclic agonists of iron regulatory hormone hepcidin” (Bioorg Med Chem Lett, 2015)
